Reference: ChEMBL document CHEMBL1125075, “Synthesis of a new class of 2,3-dihydro-2-oxo-1H-benzimidazole-1-carboxylic acid derivatives as highly potent 5-HT3 receptor antagonists” (J Med Chem, 1990)

Experiments:
Rattus norvegicus = assay: Effective dose that causes 50% reduction of serotonin effect in rats intravenously; format: functional
In short: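 Rat 5-HT-induced von Bezold-Jarisch reflex. ED50 is the antagonist dose giving 50% reduction of the serotonin effect, calculated by linear regression. Means with 95% confidence limits.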

[1] = biological target: T1, Serotonin 3 (5-HT3) receptor (Rattus norvegicus, UniProt P35563+Q9JJ16); assay: Concentration that inhibits the binding of radioligand, [3H]-ICS 205930, to 5-hydroxytryptamine 3 receptor from rat cortex
T1 sequence (P35563 whole entry): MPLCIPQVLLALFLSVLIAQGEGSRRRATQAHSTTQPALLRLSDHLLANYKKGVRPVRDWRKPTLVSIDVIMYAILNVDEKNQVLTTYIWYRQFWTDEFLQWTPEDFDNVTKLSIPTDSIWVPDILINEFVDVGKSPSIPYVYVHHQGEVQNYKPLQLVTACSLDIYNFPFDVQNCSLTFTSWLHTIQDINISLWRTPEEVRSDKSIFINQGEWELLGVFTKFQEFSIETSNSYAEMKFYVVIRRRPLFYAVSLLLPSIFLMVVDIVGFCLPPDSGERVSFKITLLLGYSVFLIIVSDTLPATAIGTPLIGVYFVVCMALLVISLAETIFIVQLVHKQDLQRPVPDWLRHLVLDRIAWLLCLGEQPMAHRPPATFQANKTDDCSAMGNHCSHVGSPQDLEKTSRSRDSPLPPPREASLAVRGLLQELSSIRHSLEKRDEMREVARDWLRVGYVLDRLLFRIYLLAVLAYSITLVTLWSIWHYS
T1 sequence (Q9JJ16 whole entry): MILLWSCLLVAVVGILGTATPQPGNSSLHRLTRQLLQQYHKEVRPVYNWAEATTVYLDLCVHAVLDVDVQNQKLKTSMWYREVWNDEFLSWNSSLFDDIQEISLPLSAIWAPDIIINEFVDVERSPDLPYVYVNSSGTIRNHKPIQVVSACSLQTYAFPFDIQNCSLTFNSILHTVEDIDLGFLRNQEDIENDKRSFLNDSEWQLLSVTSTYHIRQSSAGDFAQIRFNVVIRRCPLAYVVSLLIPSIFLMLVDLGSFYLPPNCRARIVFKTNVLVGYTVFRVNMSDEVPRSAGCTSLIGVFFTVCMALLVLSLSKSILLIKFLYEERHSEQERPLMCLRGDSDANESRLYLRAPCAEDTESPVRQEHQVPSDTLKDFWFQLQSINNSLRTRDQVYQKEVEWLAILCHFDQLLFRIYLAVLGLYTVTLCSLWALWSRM
In short: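 Rat cerebral cortex P2 fraction homogenised in 50 mM Tris·HCl pH 7.4 with 0.1% ascorbate, 4 mM CaCl2 and 10 μM pargyline, about 500 μg/mL protein. Incubated with 0.5–2.0 nM [3H]ICS 205930 (82.7 Ci/mmol) and a range of test concentrations, 30 °C for 30 min. Nonspecific binding with 10 μM reference antagonist; GF/B filtration; triplicate; Ki by computer fit.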

[2] = Rattus norvegicus, iv, read-out: ED50

| Compound | ED50 (Rattus norvegicus) [nM/kg] | Ki [1] [nM] | ED50 (Rattus norvegicus; [2]) [µmol/kg] |
| --- | --- | --- | --- |
| CN1CC2CCC1CC2OC(=O)n1c(=O)[nH]c2ccccc21.O=C(O)CC(O)(CC(=O)O)C(=O)O (configuration not stated) | 18.9 | – | – |
| CN1C2CCC1CC(NC(=O)n1c(=O)n(C)c3ccccc31)C2 (configuration not stated) | – | 1.7 | 0.0054 |
| CN1C2CCC1CC(NC(=O)n1c(=O)[nH]c3ccccc31)C2 (configuration not stated) | 1 | 3.75 | – |
| CN1C2CCCC1CC(OC(=O)n1c(=O)[nH]c3ccccc31)C2.O=C(O)CC(O)(CC(=O)O)C(=O)O (configuration not stated) | >3000 | > 1000 | – |
| Cc1ccc2c(c1)[nH]c(=O)n2C(=O)OC1CC2CCC(C1)N2C (configuration not stated) | – | > 1000 | > 3 |
| CN1C2CCC1CC(OC(=O)n1c(=O)[nH]c3ccccc31)C2 (configuration not stated) | 17.9 | 21.4 | – |
| CN1CCC(NC(=O)n2c(=O)[nH]c3ccccc32)CC1 | – | 436 | 1.52 |
| CC(=O)c1ccc2[nH]c(=O)n(C(=O)OC3CC4CCC(C3)N4C)c2c1 (configuration not stated) | – | > 1000 | > 3 |
| CN1C2CCC1CC(OC(=O)n1c(=O)[nH]c3ccc(F)cc31)C2 (configuration not stated) | – | 33.9 | 0.062 |
| CN1CCC(OC(=O)n2c(=O)[nH]c3ccccc32)CC1 | – | > 1000 | > 3 |
| CN1C2CCC1CC(OC(=O)n1c(=O)[nH]c3cc(C(F)(F)F)ccc31)C2 (configuration not stated) | – | > 1000 | > 3 |
| CN1C2CCC1CC(NC(=O)n1c(=O)[nH]c3ccccc31)C2.Cl (configuration not stated) | >3000 | > 1000 | – |
| CN1C2CCCC1CC(OC(=O)n1c(=O)[nH]c3ccccc31)C2.Cl (configuration not stated) | 10.8 | 2.17 | – |
| CN1C2CCCC1CC(NC(=O)n1c(=O)[nH]c3ccccc31)C2.Cl (configuration not stated) | 1.1 | 1.53 | – |
| O=C(OC1CC2CCC(C1)N2Cc1ccccc1)n1c(=O)[nH]c2ccccc21 (configuration not stated) | – | > 1000 | > 3 |
| CN1C2CCC1CC(OC(=O)n1c(=O)[nH]c3cc(F)ccc31)C2 (configuration not stated) | – | 26.2 | 0.204 |
| CC1CC(OC(=O)n2c(=O)[nH]c3ccccc32)CC(C)N1C (configuration not stated) | – | > 1000 | > 3 |
| CN1CC2CCC1CC2OC(=O)n1c(=O)[nH]c2ccccc21.Cl (configuration not stated) | >3000 | > 1000 | – |
| Cc1cccc2c1[nH]c(=O)n2C(=O)OC1CC2CCC(C1)N2C (configuration not stated) | – | 7.94 | 0.0301 |
| CN1C2CCC1CC(OC(=O)n1c(=O)n(C)c3ccccc31)C2 (configuration not stated) | – | 12 | 0.038 |
| CCn1c(=O)n(C(=O)NC2CC3CCC(C2)N3C)c2ccccc21 (configuration not stated) | – | 2.3 | 0.0051 |

| Compound | ED50 (Rattus norvegicus) [nM/kg] | Ki [1] [nM] | ED50 (Rattus norvegicus; [2]) [µmol/kg] |
| --- | --- | --- | --- |
| CCn1c(=O)n(C(=O)OC2CC3CCC(C2)N3C)c2ccccc21 (configuration not stated) | – | 18 | 0.0097 |
| O=C(OC1CCNCC1)n1c(=O)[nH]c2ccccc21 | – | 72.4 | 0.487 |
| COc1ccc2[nH]c(=O)n(C(=O)OC3CC4CCC(C3)N4C)c2c1 (configuration not stated) | – | > 1000 | – |
| CN1C2CCC1CC(OC(=O)n1c(=O)[nH]c3ccccc31)C2.Cl (configuration not stated) | 3982 | > 1000 | – |
| O=C(OC1CN2CCC1CC2)n1c(=O)[nH]c2ccccc21 (configuration not stated) | – | 16.3 | 0.8 |
| CN1C2CCC1CC(OC(=O)n1c(=O)[nH]c3cc(Cl)ccc31)C2 (configuration not stated) | – | > 1000 | > 3 |
| O=C(OC12CCN(CC1)CC2)n1c(=O)[nH]c2ccccc21 | – | > 1000 | > 3 |
| Cc1cc2[nH]c(=O)n(C(=O)OC3CC4CCC(C3)N4C)c2cc1C (configuration not stated) | – | > 1000 | > 3 |
| CCN1C2CCC1CC(OC(=O)n1c(=O)[nH]c3ccccc31)C2 (configuration not stated) | – | > 1000 | > 3 |
| Cc1cccc2[nH]c(=O)n(C(=O)OC3CC4CCC(C3)N4C)c12 (configuration not stated) | – | 306 | > 3 |
| C[N+]1(C)C2CCC1CC(OC(=O)n1c(=O)[nH]c3ccccc31)C2 (configuration not stated) | – | 33.6 | 0.0093 |
| CN(C(=O)n1c(=O)[nH]c2ccccc21)C1CC2CCCC(C1)N2C (configuration not stated) | – | > 1000 | > 3 |
| CN1C2CCCC1CC(NC(=O)n1c(=O)n(C)c3ccccc31)C2 (configuration not stated) | – | 0.89 | 0.0015 |
| O=C(NC1CCN2CCCC1C2)n1c(=O)[nH]c2ccccc21 (configuration not stated) | – | 20.2 | 0.289 |
| O=C(NC1CN2CCC1CC2)n1c(=O)[nH]c2ccccc21 (configuration not stated) | – | 2.07 | 0.0035 |
| CN1C2CCCC1CC(NC(=O)n1c(=O)[nH]c3ccccc31)C2 (configuration not stated) | 905 | 130 | – |
| O=C(NC1CC2CCC(C1)N2Cc1ccccc1)n1c(=O)[nH]c2ccccc21 (configuration not stated) | – | > 1000 | > 3 |
| CN1C2CCC1C(OC(=O)n1c(=O)[nH]c3ccccc31)C2 (configuration not stated) | – | > 1000 | > 3 |
| COc1ccc2c(c1)[nH]c(=O)n2C(=O)OC1CC2CCC(C1)N2C (configuration not stated) | – | > 1000 | > 3 |
| CN1[C@@H]2CC[C@H]1C[C@@H](OC(=O)c1cc(Cl)cc(Cl)c1)C2 [BEMESETRON] | – | 24.4 | 0.195 |
| CN1[C@@H]2CC[C@H]1C[C@@H](OC(=O)c1c[nH]c3ccccc13)C2 [TROPISETRON] | – | 1.71 | 0.0021 |
